Assay results published in ChEMBL document CHEMBL1156279, “2-Cyano-3,10-dioxooleana-1,9(11)-dien-28-oic acid anhydride. A novel and highly potent anti-inflammatory and cytoprotective agent” (Bioorg Med Chem Lett, 2010).
Calls of active or inactive are those of the source. The rule behind the calls is not given here.

Key:
Liver = experiment: Drug level in CD1 mouse liver at 2 umol, ip after 6 hrs by HPLC/MS; assay type: ADME, organism-based; settings: in vivo
Outline: (§1)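 Female CD-1 mice dosed i.p. with 2 µmol compound in DMSO–cremophor–PBS (1:1:8). Sacrificed 6 hours later; liver, lung, whole blood and plasma collected for compound levels (tissue µmol/kg, blood/plasma µM).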

[1] = Drug level in CD1 mouse whole blood at 2 umol, ip after 6 hrs by HPLC/MS; assay type: ADME, organism-based; settings: read-out: Drug uptake; outline: as §1
[2] = Stability assessed as compound remaining after 24 hrs in presence of in 10% fetal bovine serum; assay type: ADME; settings: cattle
Outline: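 Compound incubated in RAW 264.7 cell growth medium (RPMI with 10% fetal bovine serum) at 37 °C. Percentage of material remaining followed over time up to 24 h.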

[3] = molecular target: T1, Heme oxygenase 1 (Mus musculus) (UniProt P14901); experiment: Induction of HO1 in mouse RAW264.7 cells at 100 nM after 6 hrs by SDS-PAGE; assay type: cell-based
T1 sequence (whole entry): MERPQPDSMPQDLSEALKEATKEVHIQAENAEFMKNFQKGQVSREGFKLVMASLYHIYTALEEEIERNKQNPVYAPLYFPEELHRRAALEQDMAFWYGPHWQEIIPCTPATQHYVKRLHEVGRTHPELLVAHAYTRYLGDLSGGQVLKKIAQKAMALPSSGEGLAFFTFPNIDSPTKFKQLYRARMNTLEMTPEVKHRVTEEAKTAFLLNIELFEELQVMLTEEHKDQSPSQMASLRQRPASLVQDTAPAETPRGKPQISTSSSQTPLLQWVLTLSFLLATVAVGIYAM
Outline: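 RAW 264.7 cells exposed to compounds at 100 nM for 6 hours. Total cell lysates resolved by SDS-PAGE, immunoblotted with HO-1 antibody, ECL detection.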

Mus musculus = experiment: Induction of HO1 in CD1 mouse liver at 2 umol, ip after 6 hrs by SDS-PAGE; assay type: functional, organism-based
Outline: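 CD-1 mice, 4 per group, given a single 2 µmol i.p. injection. Livers harvested after 6 h and homogenized. Lysates separated by SDS-PAGE, probed with HO-1 antibodies and developed by ECL.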

RAW264.7 = experiment: Antiinflammatory activity against IFN-gamma-stimulated mouse RAW264.7 cells assessed as nitrite accumulation after 24 hrs by Griess reagent method; assay type: functional, cell-based; settings: RAW264.7, 24 h
Outline: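 RAW 264.7 cells co-treated with graded compound concentrations and interferon-γ (10 ng/mL) for 24 hours; nitric oxide in supernatants measured by Griess reaction. IC50 averaged over three experiments.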

Lung = experiment: Drug level in CD1 mouse lung at 2 umol, ip after 6 hrs by HPLC/MS; assay type: ADME, organism-based; settings: in vivo; outline: as §1
[4] = Drug uptake in CD1 mouse plasma at 2 umol, ip after 6 hrs by HPLC/MS; assay type: ADME, organism-based; settings: read-out: Drug uptake; outline: as §1

SMILES | Drug uptake (Liver) [µmol/kg] | concentration at 6 h [1] [µM] | Activity [2] | Activity [3] | Activity (Mus musculus) | IC50 (RAW264.7) [nM] | Drug uptake (Lung) [µmol/kg] | concentration at 6 h [4] [µM]
CC1(C)CC[C@]2(C(=O)OC(=O)[C@]34CCC(C)(C)C[C@H]3[C@H]3C(=O)C=C5[C@@]6(C)C=C(C#N)C(=O)C(C)(C)[C@@H]6CC[C@@]5(C)[C@]3(C)CC4)CC[C@]3(C)[C@H](C(=O)C=C4[C@@]5(C)C=C(C#N)C(=O)C(C)(C)[C@@H]5CC[C@]43C)[C@@H]2C1 | 0.045 | 52 | Active | Active | Active | 14.7 | 0.031 | 43
C=C(C)[C@@H]1CC[C@]2(C(=O)O)CC[C@]3(C)[C@H](CC[C@@H]4[C@@]5(C)C=C(C#N)C(=O)C(C)(C)[C@@H]5CC[C@]43C)[C@@H]12 | – | – | – | Active | – | – | – | –
C=C(C)[C@@H]1CC[C@]2(C(=O)OC(=O)[C@]34CC[C@@H](C(=C)C)[C@@H]3[C@H]3CC[C@@H]5[C@@]6(C)C=C(C#N)C(=O)C(C)(C)[C@@H]6CC[C@@]5(C)[C@]3(C)CC4)CC[C@]3(C)[C@H](CC[C@@H]4[C@@]5(C)C=C(C#N)C(=O)C(C)(C)[C@@H]5CC[C@]43C)[C@@H]12 [LUPANE ANHYDRIDE] | – | – | – | inactive | – | > 10000 | – | –
CC1(C)CC[C@]2(C(=O)O)CC[C@]3(C)[C@H](C(=O)C=C4[C@@]5(C)C=C(C#N)C(=O)C(C)(C)[C@@H]5CC[C@]43C)[C@@H]2C1 [BARDOXOLONE] | 0.041 | 19 | – | Active | – | 28.3 | 0.018 | 2
